Reference: ChEMBL document CHEMBL2086243, “Spirocyclic nortriterpenoids with NGF-potentiating activity from the fruits of Leonurus heterophyllus” (J Nat Prod, 2012)
The source made the active and inactive calls. The calls are words filed in the database; no cut-off is given here.

Experiments:
[1] = system: PC-12; experiment: Effect on cell morphology in rat PC12 cells at 1 to 30 uM incubated for 4 days in absence of NGF; type: functional, cell-based
Procedure, shortened: (§1)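 PC12 cells seeded at 8 × 10^3 cells/cm2 in DMEM + 10% HS, 5% FBS, penicillin/streptomycin, 37 °C, 5% CO2, 24 h. Medium then switched to DMEM + 2% HS, 1% FBS and test samples added without NGF. After 4 days, cells fixed in 4% paraformaldehyde−PBS, stained with methylene blue, and morphology examined by phase-contrast microscopy. Triplicate wells.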

[2] = system: PC-12; experiment: Potentiation of NGF-induced neurite outgrowth-promotion in rat PC12 cells assessed as increase in neurite length at 10 uM incubated for 4 days in presence of 0.5 ng/mL NGF (reference value: 21.1 micrometer); type: functional
[3] = system: PC-12; experiment: Potentiation of NGF-induced neurite outgrowth-promotion in rat PC12 cells at 1 to 30 uM incubated for 4 days in presence of 0.5 ng/mL NGF; type: functional, cell-based
[4] = system: PC-12; experiment: Potentiation of NGF-induced neurite outgrowth-promotion in rat PC12 cells assessed as increase in neurite length at 1 uM incubated for 4 days in presence of 0.5 ng/mL NGF (reference value: 21.1 micrometer); type: functional
[5] = system: PC-12; experiment: Potentiation of NGF-induced neurite outgrowth-promotion in rat PC12 cells assessed as increase in neurite length at 30 uM incubated for 4 days in presence of 0.5 ng/mL NGF (reference value: 21.1 micrometer); type: functional
[6] = system: PC-12; experiment: Potentiation of NGF-induced neurite outgrowth-promotion in rat PC12 cells assessed as increase in neurite length at 1 to 30 uM incubated for 4 days in presence of 0.5 ng/mL NGF (reference value: 21.1 micrometer); type: functional, cell-based
[7] = system: PC-12; experiment: Potentiation of NGF-induced neurite outgrowth-promotion in rat PC12 cells at 10 uM incubated for 4 days in presence of 0.5 ng/mL NGF; type: functional, cell-based
[8] = system: PC-12; experiment: Toxicity in NGF-stimulated rat PC12 cells at > 30 uM incubated for 4 days in presence of 0.5 ng/mL NGF; type: cell-based; settings: pc-12, 96 h
Procedure, shortened: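 PC12 cells grown 24 h in DMEM + 10% HS/5% FBS, then exposed for 4 days to test samples with 0.5 ng/mL NGF in DMEM + 2% HS/1% FBS. After fixing in 4% paraformaldehyde−PBS and methylene blue staining, cells were examined under phase-contrast microscopy.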

[9] = system: PC-12; experiment: Potentiation of NGF-induced neurite outgrowth-promotion in rat PC12 cells at 1 uM incubated for 4 days in presence of 0.5 ng/mL NGF; type: functional, cell-based
[10] = system: PC-12; experiment: Effect on cell morphology in rat PC12 cells at 1 to 10 uM incubated for 4 days in absence of NGF; type: functional, cell-based; procedure, shortened: as §1

Row | SMILES | Activity [1] | Activity [2] | Activity [3] | Activity [4] | Activity [5] | Activity [6] | Activity [7] | Activity [8] | Activity [9] | Activity [10]
1 | COc1cc(/C=C/C(=O)O[C@H]2[C@H](O)C[C@@]3(C)[C@@H](CC[C@]4(C)[C@@H]3CC=C3[C@@H](O)[C@@]5(CCC(C)(C)C5)CC[C@]34C)[C@]2(C)CO)ccc1O (relative stereo) | inactive | 42 um | Dose-dependent effect | 32.1 um | 55.1 um | Dose-dependent effect |  |  |  | 
2 | CC1(C)CC[C@]2(CC[C@]3(C)C(=CC[C@@H]4[C@@]5(C)C[C@@H](O)[C@H](OC(=O)/C=C/c6ccc(O)cc6)[C@@](C)(CO)[C@@H]5CC[C@]43C)[C@H]2O)C1 (relative stereo) | inactive | 33.5 um | Dose-dependent effect | 27.6 um | 41.9 um | Dose-dependent effect |  |  |  | 
3 | CC1(C)CC[C@]2(CC[C@]3(C)C(=CC[C@@H]4[C@@]5(C)C[C@@H](O)[C@H](OC(=O)/C=C\c6ccc(O)cc6)[C@@](C)(CO)[C@@H]5CC[C@]43C)[C@H]2O)C1 (relative stereo) | inactive | 33.5 um | Dose-dependent effect | 27.6 um | 41.9 um | Dose-dependent effect |  |  |  | 
4 | COc1cc(/C=C\C(=O)O[C@H]2[C@H](O)C[C@@]3(C)[C@@H](CC[C@]4(C)[C@@H]3CC=C3[C@@H](O)[C@@]5(CCC(C)(C)C5)CC[C@]34C)[C@]2(C)CO)ccc1O (relative stereo) | inactive | 42 um | Dose-dependent effect | 32.1 um | 55.1 um | Dose-dependent effect |  |  |  | 
5 | CC1(C)CC[C@]2(CC[C@]3(C)C(=CC[C@@H]4[C@@]5(C)C[C@@H](O)[C@H](O)[C@@](C)(CO)[C@@H]5CC[C@]43C)[C@H]2O)C1 |  | 33.1 um |  | 22.9 um |  | Dose-dependent effect | Active | Toxic | Active | inactive
